Laboratory results published in ChEMBL document CHEMBL4513216, “Probing the Open Global Health Chemical Diversity Library for Multistage-Active Starting Points for Next-Generation Antimalarials” (ACS Infect Dis, 2020).

Assay: Toxicity liver stage against HepG2, at 10uM
Format: cell-based
Design: test concentration 10 uM, cell line HepG2-A16-CD81EGFP
Settings: human, HepG2-A16-CD81EGFP cells; read-out: INHIBITION
How it was run: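 Uninfected HepG2-A16-CD81EGFP cells, 3 × 10^3 per well, 1536-well, plated on prespotted compound at 10 μM final, parasite-free screening media added to match infected plates; puromycin 10 μM positive, DMSO 0.5% negative; run in parallel with 48 h PbLuc assay at 37 °C, 5% CO2; viability by CellTiter-Glo luminescence, normalized to controls.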

O=C(Nc1cccc(OCc2cccc(F)c2)c1)C1COCCO1 (configuration not stated)
cytotoxicity at 10 µM: 8.06%

O=S(=O)(c1ccccc1)N1C2CCC(O)(CC2)C1CN1CCOCC1 (configuration not stated)
cytotoxicity at 10 µM: -4.65%

N#Cc1ncn(CC(=O)Cc2c(F)cccc2Cl)n1
cytotoxicity at 10 µM: -1.45%

c1ccc(CCNC2CCc3ncnn3C2)nc1 (configuration not stated)
cytotoxicity at 10 µM: -4.03%

COc1ccc(CN(C)CC(O)COCc2ccccc2Cl)c(OC)c1 (configuration not stated)
cytotoxicity at 10 µM: 18.8%

CN(C(=O)Cc1ccc(F)cc1)C1CCN(c2ccccn2)CC1
cytotoxicity at 10 µM: -15.8%

COCc1nc2cc(NCc3nc(C)cs3)ccc2o1
cytotoxicity at 10 µM: -2.57%

COc1cccc(C(O)Cn2ncc3ncccc3c2=O)c1 (configuration not stated)
cytotoxicity at 10 µM: -2.45%

COc1ccccc1CNc1ncc(-c2cc(C)no2)c(C(C)C)n1
cytotoxicity at 10 µM: 8.49%

CN1CCC(NC(=O)c2cc(C3CCCCC3)nc3ccccc23)CC1
cytotoxicity at 10 µM: -1.25%

NCc1cnn(-c2ccccc2C(=O)NCc2ccncc2)c1
cytotoxicity at 10 µM: -1.78%

CC(C)c1nccc(CN2CCCC(O)(CN(C)C)CC2)n1 (configuration not stated)
cytotoxicity at 10 µM: -2.01%

Cc1cnc(C(=O)N2CCC3(CCN3Cc3ccc(F)cc3)C2)cn1 (configuration not stated)
cytotoxicity at 10 µM: -104%

CSc1cc2c(cc1NC(=O)N(C)Cc1ccncc1)OCCO2
cytotoxicity at 10 µM: 11.4%

CCC(=O)N1CCCN(C(=O)c2cc(C)cc(Br)c2O)CC1
cytotoxicity at 10 µM: 7.12%

COc1cc(C)ccc1OCCC(=O)N1CCC(C(N)=O)C1 (configuration not stated)
cytotoxicity at 10 µM: 6.31%

COc1ccc(C2CCCN2C(=O)Nc2ccc(OC)nc2)cc1 (configuration not stated)
cytotoxicity at 10 µM: 2.58%

c1cc(CN2CCCC3(CCN(CC4CCCO4)CC3)C2)n[nH]1 (configuration not stated)
cytotoxicity at 10 µM: -101%

CC(NC(=O)NCCc1ccc(Cl)s1)c1ccccn1 (configuration not stated)
cytotoxicity at 10 µM: -3.07%

CNC(=O)CN1CCC(NC(=O)Cn2cc(C)c3ccccc32)CC1
cytotoxicity at 10 µM: -4.65%

CC(C)(C)Cc1noc2ncc(C(=O)N3CCC3)cc12
cytotoxicity at 10 µM: 7.28%

Fc1cnccc1CN1CCC2(CCN2c2ncccn2)C1 (configuration not stated)
cytotoxicity at 10 µM: -111%

O=C(COc1ccccc1F)NCCC(O)c1ccoc1 (configuration not stated)
cytotoxicity at 10 µM: -13.4%

Cc1cc(C)n(CC2CCCN2CC(=O)N(C)Cc2ccco2)n1 (configuration not stated)
cytotoxicity at 10 µM: -12.2%

CCC(=O)N1CCCC1C(=O)N1CCC(Cc2ccc(F)cc2)CC1 (configuration not stated)
cytotoxicity at 10 µM: -0.0726%

CC(C)C1CN(S(=O)(=O)N2CCCC2)CCCN1Cc1ccc(F)cc1 (configuration not stated)
cytotoxicity at 10 µM: 7.2%

CN(CC1CCCO1)C1CCN(CCc2ccccn2)CC1 (configuration not stated)
cytotoxicity at 10 µM: -5.6%

O=C(c1ccoc1)N1CC[C@@H]2[C@H]1CCC(=O)N2c1ccccc1
cytotoxicity at 10 µM: -0.362%

O=C1CCCc2occ(C(=O)N3CCCC4(CCNC4)C3)c21 (configuration not stated)
cytotoxicity at 10 µM: 9.15%

Cc1noc(CNc2ccccc2CC(=O)N(C)C)n1
cytotoxicity at 10 µM: 2.69%

CSc1ccccc1CN1CCn2nc(CNC(C)=O)cc2C1
cytotoxicity at 10 µM: -17%

COC(=O)N1CCC(c2nnc(Cn3ccnc3)n2C)CC1
cytotoxicity at 10 µM: -110%

O=C(Cn1cc(C(=O)O)ccc1=O)Nc1ccc(Cl)cc1F
cytotoxicity at 10 µM: -6.94%

Cc1n[nH]c(C)c1-c1c(C#N)c(N)nc2c1CCc1[nH]ccc1-2
cytotoxicity at 10 µM: 2.83%

Cc1ccc(N2CC3(COCCN(Cc4cnn(C)c4)C3)OCC2=O)s1 (configuration not stated)
cytotoxicity at 10 µM: -5.18%

Cc1cnc(CNC(=O)[C@@]23CCO[C@@H]2CCN(C2CCCC2)C3)cn1
cytotoxicity at 10 µM: -110%

N[C@H]1CN(C(=O)CCCc2ccc(F)cc2)C[C@@H]1C1CC1
cytotoxicity at 10 µM: -2.45%

Cc1cccnc1NC(=O)CNC(=O)c1ccccc1Cl
cytotoxicity at 10 µM: -3.36%

COCC(=O)N1CCN(Cc2coc(-c3cccc(F)c3)n2)CC1
cytotoxicity at 10 µM: -7.16%

Cc1cccc(CN2C(=O)CCC23CCNCC3)n1
cytotoxicity at 10 µM: 0.758%

NC(=O)Nc1cccc(C(=O)N(Cc2ccncc2)C2CC2)c1
cytotoxicity at 10 µM: -2.34%

CCOC(=O)[C@]12CCCN(Cc3ccco3)C[C@H]1CN(S(C)(=O)=O)C2
cytotoxicity at 10 µM: 6.86%

COCCNC(=O)[C@@H]1CN(c2cc(OC)ncn2)C[C@H]2OCC[C@H]21
cytotoxicity at 10 µM: -3.06%

Fc1cccc(-n2nc(C3CC3)nc2CCn2cnnn2)c1
cytotoxicity at 10 µM: -0.174%

CN(Cc1cnn(C)c1)C(=O)NCc1csc(Br)c1
cytotoxicity at 10 µM: 0.568%

O=C(c1ccc(Cn2ccccc2=O)o1)N1CCC2(CC1)OCCO2
cytotoxicity at 10 µM: -12.8%

CC(=O)NCCCC(=O)N1CCC(Sc2cccc(C)c2)CC1
cytotoxicity at 10 µM: 2.06%

CCC(CO)N(Cc1cccs1)C(=O)Cc1ccc(O)cc1 (configuration not stated)
cytotoxicity at 10 µM: 6.57%

CC(C)N1CC[C@@H]2OC[C@H](C(=O)Nc3cccnc3)C[C@@H]2C1
cytotoxicity at 10 µM: 15.7%

COCCNC(=O)c1ccc2c(=O)n3c(nc2c1)CCCC3
cytotoxicity at 10 µM: 10%

Cc1cccc(NC(=O)NC2CCC3(C2)OCCO3)c1Cl (configuration not stated)
cytotoxicity at 10 µM: 10.6%

Cc1ccc(CC(=O)N2CCC(c3nnc4n3CCC4)CC2)cc1
cytotoxicity at 10 µM: 4.78%

Cc1cc2n(n1)CC(CNCc1ccccc1-n1cccn1)CN2 (configuration not stated)
cytotoxicity at 10 µM: -11.5%

Cc1nc(-c2noc3ccc(C(=O)NCCN4CCOCC4)cc23)co1
cytotoxicity at 10 µM: 15%

CC(O)(CCc1ccccc1)CNC(=O)c1ccsc1 (configuration not stated)
cytotoxicity at 10 µM: -1.18%

O=C(c1ccco1)N1CCC2(CC1)C(=O)Nc1ccccc12
cytotoxicity at 10 µM: -144%

Cc1nn(C)c2nc(N(CCN(C)C)CC3CCCO3)sc12 (configuration not stated)
cytotoxicity at 10 µM: -4.62%

CC1CCc2n[nH]c(C(=O)NCCc3ccco3)c2C1 (configuration not stated)
cytotoxicity at 10 µM: -6.63%

COc1ccc(Br)cc1CCC(=O)N1CCSCC1
cytotoxicity at 10 µM: 5.48%

CN(Cc1ccncc1)C(CO)c1cccc(F)c1 (configuration not stated)
cytotoxicity at 10 µM: 2.35%

CN1CCC(N2C[C@H](O)C[C@H]2c2nc(Cc3ccccc3)no2)CC1
cytotoxicity at 10 µM: 10.7%

CC(C)CNC(=O)CNc1c(NCc2ccccn2)c(=O)c1=O
cytotoxicity at 10 µM: -9.06%

CCN(C)S(=O)(=O)N(CC)Cc1ccc2c(c1)OCO2
cytotoxicity at 10 µM: -6.62%

CC(=O)c1c(O)n(C)c2ccccc12
cytotoxicity at 10 µM: 1.64%

Nc1cc(-c2ccc(C(=O)O)cc2O)c2cc[nH]c2n1
cytotoxicity at 10 µM: 10.3%

CCCN(CC)Cn1ncc2cn(-c3ccccc3)nc2c1=O
cytotoxicity at 10 µM: 1.44%

O=C(CCOc1ccc(Cl)cc1)N1CCN(c2cnccn2)CC1
cytotoxicity at 10 µM: -2.65%

COc1cc(-c2cc(-c3ccn(C)c3)nc(N)c2C#N)cc(OC)c1O
cytotoxicity at 10 µM: -7.77%

N#Cc1ccnc(N2CCC(c3nccn3Cc3cscn3)CC2)c1
cytotoxicity at 10 µM: -12.4%

CC(C)c1nsc(N2CCC(OCCN3CCOCC3)CC2)n1
cytotoxicity at 10 µM: -14.2%

Cc1ccc(CN2C[C@H]3CN(C(=O)c4ccno4)CCN3C2=O)cc1
cytotoxicity at 10 µM: -2.07%

CCN1CCC(NC(=O)CN2CCCCC2Cn2cccn2)CC1 (configuration not stated)
cytotoxicity at 10 µM: -2.71%

CC(C)c1nc(CS(=O)(=O)Cc2noc(C3CC3)n2)cs1
cytotoxicity at 10 µM: 6.16%

CNC(=O)[C@H]1C[C@@H]2CN(C(=O)c3ccoc3)C[C@@H]2N1S(C)(=O)=O
cytotoxicity at 10 µM: -3.88%

CN1C[C@@H]2CN(Cc3ccsc3)CCC[C@]2(C(=O)O)C1
cytotoxicity at 10 µM: -141%

CN(C)S(=O)(=O)N1C[C@H]2CC[C@@H](C1)N(CCC(=O)NCc1ccco1)C2
cytotoxicity at 10 µM: -6.74%

CN1CC(=O)N(C2CCNCC2)Cc2c(NCC(C)(C)C)ncnc21
cytotoxicity at 10 µM: 6.2%

O=C(C1COc2ccccc2C1)N(CCO)Cc1ccccc1 (configuration not stated)
cytotoxicity at 10 µM: 4.58%

OC(COCc1ccc2c(c1)OCO2)CN1CC(n2cccn2)C1 (configuration not stated)
cytotoxicity at 10 µM: -5.89%

Cc1occc1C(=O)N1CC[C@H]2C[C@@H](c3nnc(C4CC4)o3)O[C@@H]2C1
cytotoxicity at 10 µM: -111%

CCCn1ncc(C(=O)NC2CCN(CC3CCCO3)CC2)c1C (configuration not stated)
cytotoxicity at 10 µM: -2.43%

COc1ccc(-c2n[nH]cc2CN(C)Cc2nonc2C)c(F)c1
cytotoxicity at 10 µM: -6.46%

O=C(Nc1ccccc1CCc1ccccn1)NC1CCOCC1
cytotoxicity at 10 µM: 6.1%

Cc1noc(C)c1C(=O)N1CCCN(Cc2nccn2C(C)C)CC1
cytotoxicity at 10 µM: -3.92%

CN1CCN(S(C)(=O)=O)c2cc(F)ccc21
cytotoxicity at 10 µM: -1.15%

CC(C1CC1)N(CC(=O)NC(=O)NC1CC1)C1CC1 (configuration not stated)
cytotoxicity at 10 µM: 4.84%

Cc1nn(C2CCS(=O)(=O)C2)c(O)c1Cc1ccccc1 (configuration not stated)
cytotoxicity at 10 µM: -44.6%

COCCCNC(=O)C(C)(C)N(C)C1CCCC1
cytotoxicity at 10 µM: -51.3%

Cc1ccc(C(=O)N(C)Cc2nccn2CC(F)(F)F)cn1
cytotoxicity at 10 µM: 2.52%

COCCN1CCCc2sc(C(=O)N3CCCN(C)CC3)nc21
cytotoxicity at 10 µM: 0.534%

CC(=O)NCCNC(=O)CN1CCN(Cc2nccn2C)C(C)C1 (configuration not stated)
cytotoxicity at 10 µM: -6.73%

Cc1nc(CN(C)C(=O)NC(C)c2ccc3c(c2)OCCO3)cs1 (configuration not stated)
cytotoxicity at 10 µM: -4.45%

O=C1CCCN1Cc1nnc2n1CCN(Cc1ccoc1)CC2
cytotoxicity at 10 µM: 2.72%

O[C@@H]1CCN(CC2CCOC2)[C@H]1Cc1ccccc1 (some centres not stated)
cytotoxicity at 10 µM: -7.98%

Cc1c(C)n(Cc2ccccn2)c2nc3c(c(N)c12)CCCC3
cytotoxicity at 10 µM: 8.37%

CCc1cc(N(C)Cc2c(C)nn(C)c2C)n2nccc2n1
cytotoxicity at 10 µM: 0.613%

COCCN1CCC2(CCC(=O)N2Cc2csc(C)n2)CC1
cytotoxicity at 10 µM: 2.22%

Cc1cc(CN2C[C@@H]3CCCO[C@@H]3[C@H](Nc3ccccn3)C2)no1
cytotoxicity at 10 µM: -4.72%

CNc1cccc(C2CCCN(C(=O)c3ccncc3)C2)n1 (configuration not stated)
cytotoxicity at 10 µM: -4.02%

CC(C#N)CN(C)C(=O)c1cn(-c2ccc(Br)cc2)cn1 (configuration not stated)
cytotoxicity at 10 µM: 13.6%

COc1ccc(C)cc1-n1ccc(C(=O)NCC2CCCOC2)n1 (configuration not stated)
cytotoxicity at 10 µM: -2.51%

Cc1cc(NC(=O)NCC(C)O)n(C)n1 (configuration not stated)
cytotoxicity at 10 µM: 1.69%

COCC(=O)N1Cc2nccn2CC(CN(C)Cc2cccnc2)C1 (configuration not stated)
cytotoxicity at 10 µM: -76.2%

Cc1nccn1Cc1nnc(C2CCN(c3ccncc3F)CC2)n1C
cytotoxicity at 10 µM: -9.36%

CC(=O)N1CC(C)CN(C(=O)c2cscn2)c2ccccc21 (configuration not stated)
cytotoxicity at 10 µM: 1.98%

CS(=O)(=O)N1CCc2[nH]cnc2C12CCN(C(=O)c1ccccc1)CC2
cytotoxicity at 10 µM: -2.66%

COc1ncccc1NC(=O)c1cccc(C)n1
cytotoxicity at 10 µM: 2.3%

Cc1cc2cccc(C(=O)N3CCOC(CCN(C)C)C3)c2o1 (configuration not stated)
cytotoxicity at 10 µM: 5.91%

Cc1cc(Br)ccc1C(=O)NCCN1CCCCCC1
cytotoxicity at 10 µM: -11.6%

CN(C)C(=O)COCc1cncc2c1CCN(Cc1cnn(C)c1)C2
cytotoxicity at 10 µM: -3.48%

C1CC1c1nsc(N2CCN(C3CC3)CC2)n1
cytotoxicity at 10 µM: -16.4%

CCCC1(CO)CCCN(Cc2ncccn2)C1 (configuration not stated)
cytotoxicity at 10 µM: -1.89%
